# Shown is part of a subset that was picked to be rich in hits.
# Dynein cargo inh: dynein cargo transport inhibition. 3617.4 mouse cells, GR-EGFP nuclear translocation imaging; test concentration mostly 20 µM; stimulated with dexamethasone, 1 µM; stronger effect = lower value. z-score, hits read low. 220,000 compounds, 0.47% hits. AID 1381;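 active means plate z-score of nuclear minus cytoplasmic receptor signal below a set negative limit, without overly bright fluorescence or cell loss, cut at about -3.5 in these data, passing the limit was not always enough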;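 further: z-score of nuclear minus cytoplasmic ring GR-EGFP intensity difference per well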
#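 medium = tetracycline-free induction medium containing charcoal-stripped FBS | probe or stimulus = dexamethasone, 1.0 µM final | timing = 48 h induction, then 1 h compound, then 30 min agonist, 37 °C | detection = automated 10x imaging of fixed Hoechst-stained cells | read-out basis = nuclear versus cytoplasmic GR-EGFP signal, averaged per well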
# UPR CHOP act: activators of apoptotic arm of unfolded protein response (CHOP); activation, % at 10 µM; 330,000 compounds, 0.34% hits; CHO-CHOP luciferase reporter, UPR activation, luminescence; percent of tunicamycin response over DMSO baseline;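 active means at 10 µM dose, activation of 40% or more, normalized to positive control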;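 further: 100% = tunicamycin at 10 µg/mL and 0% = DMSO alone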
#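 Test system: CHO-CHOP cells, stable luciferase reporter of PERK-eIF2a-CHOP signalling | Quantity: 500 CHO-CHOP cells per well | Buffer or medium: F12 plus 10% serum | Compound dosing: 10 µM single point, 0.5% DMSO | Schedule: 6 h compound treatment, 37 °C | Signal: Luciferase luminescence | Control set: Tunicamycin high control, DMSO low control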
# UPR XBP1 act: adaptive UPR (XBP1) activation | 330,000 compounds, 0.33% hits | activation, % at 20 µM | AID 463104 | CHO-XBP1 luciferase reporter, IRE1-XBP1 UPR activation, luminescence; percent of tunicamycin response, DMSO as zero;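 active means versus positive control, 20 µM dose yields 30% or more activation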;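 further: 100% = tunicamycin at 10 µg/mL and 0% = DMSO only wells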
#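 incubation = overnight seeding at 37 °C, 6 h compound treatment at 37 °C | assay system = CHO-XBP1 cells stably carrying IRE1-XBP1-driven luciferase reporter | input = 1000 cells per well | detection = luciferase luminescence | dosing = single point, 20 µM final compound, 1% DMSO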
# CHOP inh: CHOP inhibition in unfolded protein response; CHO-K1 CHOP-promoter luciferase, tunicamycin-induced, 15-18 h; inhibition, % at 10 µM; 220,000 compounds, 3.8% hits;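 active means compounds that reduced the stress-induced luciferase reporter signal by more than about 70% of percent inhibition, limit read from the data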;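 further: 0% = tunicamycin plus vehicle and 100% = wells without tunicamycin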
# B2AR ag: activates human beta-2 adrenergic receptor causing internalization | P07550 | Am2.2-beta2AR cells, FAP receptor internalization, flow cytometry | response, % (test concentration not listed) | 340,000 compounds, 0.43% hits;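 active means response above a set limit, near 3 SD of response in nonfluorescent compounds, cut at about 42% in these data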
# Target sequence (P07550 whole entry, looked up): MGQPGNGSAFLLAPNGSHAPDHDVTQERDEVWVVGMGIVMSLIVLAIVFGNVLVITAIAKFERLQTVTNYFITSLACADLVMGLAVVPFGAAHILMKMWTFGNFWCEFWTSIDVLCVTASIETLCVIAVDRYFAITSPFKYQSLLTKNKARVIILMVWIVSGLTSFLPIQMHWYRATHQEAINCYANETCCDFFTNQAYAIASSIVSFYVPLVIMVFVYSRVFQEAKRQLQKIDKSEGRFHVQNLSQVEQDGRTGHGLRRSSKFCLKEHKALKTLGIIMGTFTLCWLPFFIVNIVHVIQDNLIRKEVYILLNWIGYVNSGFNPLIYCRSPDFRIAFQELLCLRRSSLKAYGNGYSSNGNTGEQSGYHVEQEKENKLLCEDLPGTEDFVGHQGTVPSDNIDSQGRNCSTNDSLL
# pCIP destab: compounds decreasing mouse p/CIP protein stability | 290,000 compounds, 0.01% hits | Q05BA5 | F442A p/CIP-EGFP cells, EGFP fluorescence, 16 h | decrease of EGFP signal, % at 10 µM;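 active means EGFP signal decrease of at least 30% at 10 µM or well 3 SD below plate mean, unless failing retest; inactive means the rest, including hits failing retest or dose response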
# Active calls of the source: *; x = not tested or not shown.
SMILES,Dynein cargo inh,UPR CHOP act,UPR XBP1 act,CHOP inh,B2AR ag,pCIP destab
CCCc1nc(SCC(=O)Nc2cc(Cl)ccc2OC)c2c(=O)n(C)c(=O)n(C)c2n1,0.47,0,3,79*,x,1
CCC(c1nnnn1CCc1ccccc1)N(Cc1ccco1)Cc1cc2c(C)ccc(C)c2[nH]c1=O (stereo unspecified),-0.59,0,-3,90*,5,-5
Cc1ccc(-c2cn(S(=O)(=O)c3ccc(C)cc3)nc2N)cc1,-0.79,-1,-3,79*,0,-8
COc1ccc(N2CCN(C(c3cccs3)C(C)NC(=O)C(=O)N3CCCC3)CC2)cc1 (stereo unspecified),x,-1,-2,x,4,-5
Cc1ccc(S(=O)(=O)NCCNc2ccccc2[N+](=O)[O-])cc1,1.6,-2,0,27,2,11
CCC1(O)CC2CN(CCc3c([nH]c4ccccc34)C(C(=O)OC)(c3cc4c(cc3OC)N(C=O)C3C(O)(C(=O)OC)C(OC(C)=O)C5(CC)C=CCN6CCC43C65)C2)C1 (stereo unspecified),x,x,x,x,1,x
Cc1cc(C(F)(F)F)nc(NCc2cccnc2)n1,-0.57,-2,-1,6,5,-2
CCOc1cc(/C=N/O)ccc1OS(=O)(=O)c1ccc(C)cc1,0.13,0,3,55,3,-8
Cc1cc(C)n(CC(=O)c2cccc([N+](=O)[O-])c2)n1,-0.42,0,1,-3,-12,5
CC(C)(C)SCCNC(=O)CN(c1ccc(F)cc1)S(=O)(=O)c1ccccc1,1.6,-1,-2,11,0,0
COc1c(C(CC(C)C)OC(C)=O)ccc2c1C(=O)OCc1cc(C)cc(O)c1O2 (stereo unspecified),-0.4,4,0,72*,13,-5
O=C(Nc1cccnc1)c1ccc(COc2cc(Cl)ccc2Cl)o1,0.29,-2,9,20,-7,0
Cc1cc(C)n2nc(C)c(-c3ccc(Cl)cc3)c2n1,x,0,7,x,5,10
O=C(C(c1ccccc1)c1ccccc1)N1CCN(Cc2ccc(Br)cc2)CC1,-1.3,-2,-2,81*,4,-5
COCCCNc1nc2c(c(=O)n(Cc3ccc(F)cc3)c(=O)n2C)n1C,x,-2,-1,x,-5,-10
Cc1cc(C)c(C)c(OC(=O)c2sc(Cl)nc2C)c1,-0.49,5,-1,47,92*,-4
CCOC(=O)C1C(c2ccccc2Cl)NC(=O)N(C)C1(O)C(F)(F)F (stereo unspecified),-0.4,-2,0,70*,5,14
COc1cccc(Nc2nc3ccccc3n3nnnc23)c1,1.9,3,11,88*,-4,6
CC1CCc2cc(F)ccc2N1C(=O)c1cnc2sccn2c1=O (stereo unspecified),0.71,0,-2,79*,6,-14
COc1ccc2ccccc2c1/C=N/NC(=O)c1cccc([N+](=O)[O-])c1,x,0,4,x,-2,-4
CCCc1cc(NCCCO)n2c(nc3ccccc32)c1C#N,0.46,-2,5,-6,-8,6
Cc1nn(Cc2ccccc2)c(Cl)c1/C=N/NC(=O)CNc1cccc(C(F)(F)F)c1,-0.02,-2,2,94*,-1,4
CC1(C)C(=O)OC(c2ccccc2)C(C)(C)C1=O (stereo unspecified),0.42,-2,-4,10,2,3
O=C1C(Cl)=C(N2CCCCCC2)C(=O)N1c1ccccc1,0.17,-3,0,51,-6,-17
CCSc1nc2sc3c(c2c(=O)[nH]1)CCc1ccccc1-3,0.15,1,1,84*,0,7
SMILES,Dynein cargo inh,UPR CHOP act,UPR XBP1 act,CHOP inh,B2AR ag,pCIP destab
O=C(Nc1ccc(Br)cc1)c1ccc(N2C(=O)C3CC=C(Cl)CC3C2=O)cc1 (stereo unspecified),0.072,-2,-2,77*,-2,-2
Cc1cc(C(=O)OCC(=O)Nc2ccc(S(N)(=O)=O)cc2)c2ccccc2n1,0.2,0,6,7,3,62*
COc1ccc2nc(-n3c(O)c(C4=c5ccccc5=NC4=O)[nH]c3=S)sc2c1,1.7,x,x,103*,14,-1
CCOC(=O)c1cc(-c2ccccc2)n(CC(=O)Nc2ccc(OCC)cc2)c1C,-0.69,-1,-1,80*,-1,-19
COc1ccc(C=NNC(=S)NC23CC4CC(CC(C4)C2)C3)cc1OC,x,x,x,x,1,x
O=S(=O)(c1cccc(NC(=S)N2CCN(c3cccc(Cl)c3)CC2)c1)C(F)F,-0.87,-3,0,70*,2,6
Cc1ccc(-c2cc(C(=O)NCc3cnn(C)c3C)c3cc(Br)ccc3n2)cc1,0.79,6,0,78*,9,2
CCC(c1nnnn1CCc1ccccc1)N(Cc1ccco1)Cc1cc2cc(C)cc(C)c2[nH]c1=O (stereo unspecified),-0.9,3,-4,x,7,2
CCN(c1cccc(C)c1)S(=O)(=O)c1cccc2nsnc12,1.7,1,-3,10,4,1
O=C(NC1CCCCC1)N1CCC(c2nc3ccc(Cl)cc3[nH]2)CC1,0.3,-2,2,79*,1,-6
O=C(/C=C/c1ccccc1F)c1cccc([N+](=O)[O-])c1,-3,-2,2,-43,7,-9
NS(=O)(=O)c1ccc(CCNC(=O)C(=O)c2c[nH]c3ccccc23)cc1,0.37,-1,0,11,56*,5
O=C1C(Cl)=C(N2CCCCC2)C(=O)N1Cc1ccccc1,1.1,-1,-2,96*,-14,-12
COc1ccc(-c2noc(Cc3ccc(Cl)cc3)n2)cc1OC,2.4,1,3,86*,-6,-8
Cc1ccc(C)c(NC(=S)c2ccc3ccccc3n2)c1,0.58,4,2,-38,-2,-6
COc1ccc(CNC(=O)c2csc(Cc3ccc(OC)cc3)n2)cc1,-0.41,0,1,46,-5,1
O=C(CS(=O)(=O)c1ccccc1)Nc1ccc(Cl)cn1,x,3,-4,x,-1,7
COc1cccc(-c2nc(NCc3ccccc3)c3ccccc3n2)c1O,x,2,2,x,5,3
COc1ccc(N2CCN(C(CNC(=O)C(=O)NCCC3=CCCCC3)c3ccco3)CC2)cc1 (stereo unspecified),-0.78,2,21,87*,-3,-6
Cc1nc2ccccc2c2oc(C(=O)N3CCN(C(=O)c4ccco4)CC3)cc12,-0.17,-1,-1,30,-16,7
CCCCc1ccc(NC2=NCC(=O)N2CCc2ccccc2)cc1,-0.93,-3,-3,95*,1,-4
Clc1nssc1=Nc1ccccc1,-0.53,x,x,86*,2,-2

# Compound activity from PubChem BioAssay.
